Screening data from PubChem BioAssay.
NR2E3 ag-1: inhibitors of NR2E3-RetCOR corepressor binding, primary screen, NR2E3 agonist project, biochemical, TR-FRET, GST-NR2E3, biotin-RetCOR; Photoreceptor-specific nuclear receptor (Homo sapiens), Q9Y5X4; 0.12% of 320,000 active; 1536-well; inhibition of corepressor binding, % at 4.78 µM;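 active = percent inhibition above the cutoff of mean plus 3 SD of all tested compounds, set per screening campaign, cut at about 20% in these data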
Target sequence (Q9Y5X4 whole entry, looked up): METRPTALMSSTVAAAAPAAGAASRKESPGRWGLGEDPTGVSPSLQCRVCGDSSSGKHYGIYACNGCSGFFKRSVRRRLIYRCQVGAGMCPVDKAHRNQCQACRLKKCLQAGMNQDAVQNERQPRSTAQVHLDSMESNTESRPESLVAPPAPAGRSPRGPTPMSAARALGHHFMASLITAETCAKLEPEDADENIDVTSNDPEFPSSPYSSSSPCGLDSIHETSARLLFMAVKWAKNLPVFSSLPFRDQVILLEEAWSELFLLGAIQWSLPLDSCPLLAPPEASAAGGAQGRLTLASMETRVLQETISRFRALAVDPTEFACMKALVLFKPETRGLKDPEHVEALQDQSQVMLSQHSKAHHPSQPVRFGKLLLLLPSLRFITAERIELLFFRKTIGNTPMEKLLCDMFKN
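Test system: GST-NR2E3 and biotin-RetCOR proteins | Quantity: 1.35 nM GST-tagged NR2E3 final | Medium: Tris pH 7.5 | Also added: 7 nM biotin-RetCOR | Dosing: Compound at 4.8 µM, single dose | Timing: 5 h at 4 °C | Detection: Time-resolved FRET | Read-out basis: Percent inhibition | Benchmarks: Biotin wells as high control, 0.6% DMSO wells as low control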
NR2E3 ag-2: NR2E3 agonists in two-hybrid cells, primary screen, cell-based, luminescence, CHO-S, Gal4-NCOR/VP16-NR2E3; luciferase; Photoreceptor-specific nuclear receptor (Homo sapiens), Q9Y5X4; inhibition of corepressor binding, % at 3.98 µM; 0.35% of 360,000 active;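 active = inhibition above the mean of all tested compounds plus 3 SD, cut at about 70% in these data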;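 note: higher means lower luciferase signal from less NR2E3 corepressor binding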
GalR3 antagonist: GalR3 antagonists in HEK293 cells, primary screen, cell-based, fluorescence readout; inhibition, % at 3 µM; AID 651719, 2012; Galanin receptor type 3 (Homo sapiens), O60755; 0.44% of 360,000 active; HEK293 GalR3-CNG cAMP membrane potential fluorescence; galR3 body fused to GalR1 C-terminus;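 active = inhibition above the screen-wide average plus 3 SD, cut at about 13% in these data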;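 note: forskolin and galanin both at EC90 stimulate the cells; cAMP rise reported by CNG channel membrane potential dye signal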
NR1D1 modulator: modulators of Rev-erb alpha DNA binding, primary screen, biochemical, FITC-DNA, fluorescence polarization, uHTS; Nuclear receptor subfamily 1 group D member 1 (Homo sapiens), P20393; Rev-erbα–FITC-DNA binding, 90 min; activity, % at 10 µM; 0.79% of 370,000 active; AID 1259318, 2017;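 active = activity above about 14%, limit read from the data; passing the limit was not always enough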
PG9 Ab binder: binders of HIV-1 gp120 antibody PG9, primary screen, biochemical, TR-FRET. inhibition, % at 6.7 µM. AID 624416, 2012. HIV-1 gp120 / PG9 antibody interaction. 0.43% of 360,000 active. TR-FRET gp120-PG9 antibody binding; in the data active = inhibition above about 8.5%
Rev-erbA confirm: modulators of Rev-erb alpha DNA binding, confirmation, biochemical, FITC-DNA, fluorescence polarization, single point | shares compounds with NR1D1 modulator | 90 min | activation, % at 25 µM | 61% of 3,000 active;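 active = activation at or above a set limit, or at least 3 SD above the negative control mean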
RORg DNA counter: modulation of RORgamma DNA binding, dose response, counter-screen for Rev-erb alpha modulator project, biochemical, fluorescence polarization, FITC-DNA | 8% of 910 active | IC50, µM | purified RORgamma protein-FITC-DNA binding | AID 1259320, 2017 | shares compounds with NR1D1 modulator;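 active = Compounds whose fitted half-maximal concentration for disrupting protein-DNA binding is below 10 micromolar; the record names Rev-erb in its text, so the target is in doubt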
Of the large screens only hits and unclear results are named; the others gave an inactive call (follow-up assays come after a bar, where shown). Most compounds without a hit are left out; they make up all but 1.8% or so of the library.

COC(=O)C1CN(Cc2ccc(C)cc2)CCS(=O)(=O)N1Cc1cn(Cc2ccc(C)cc2)nn1 (stereo unspecified)	none (no result: NR2E3 ag-1, NR2E3 ag-2, GalR3 antagonist, PG9 Ab binder)
O=C(NCC1CCCO1)c1nn2c(C(F)(F)F)cc(-c3cc(Br)cs3)nc2c1Br (stereo unspecified)	NR1D1 modulator 22.9 | Rev-erbA confirm inactive
Cc1c(Cl)cnc(NC(=O)COC(=O)c2ccncc2)c1Cl	none
Cc1ccc(-n2c(SCC(=O)Nc3cccc(S(=O)(=O)NC4=NCCCCC4)c3)nc3ccccc3c2=O)cc1	NR1D1 modulator 80 | Rev-erbA confirm 42 | RORg DNA counter inactive
COc1cc(C(=O)OCc2cc3ccccc3[nH]c2=O)cc(OC)c1OC	NR1D1 modulator 44.8 | Rev-erbA confirm 29.6
O=C1CCCc2ccc3ccccc3c21	none (no result: NR2E3 ag-1)
O=C(CN1C(=O)c2ccccc2S1(=O)=O)c1cccc(Br)c1	none
CN(C)c1ncnc2c1ncn2[C@H]1CN(Cc2cccs2)C[C@@H](CO)O1	NR1D1 modulator 23.9 (no result: NR2E3 ag-1) | Rev-erbA confirm inactive
O=C(Nc1ccnn1C1CCN(Cc2ccn[nH]2)CC1)c1ccccc1	NR1D1 modulator 16 | Rev-erbA confirm inactive
COc1ccc(CNC(=O)CN(C)Cc2ccc(C(C)(C)C)cc2)cc1	NR1D1 modulator 25 | Rev-erbA confirm inactive
COc1ccc(S(=O)(=O)N2CCOCC2)cc1NC(=O)c1cccc2c(=O)c(C)c(-c3ccccc3)oc12	NR1D1 modulator 69 | Rev-erbA confirm 37
Cc1c(/C(O)=C2/C(=O)C(=O)N(CCN3CCOCC3)C2c2cccs2)cnn1-c1ccccc1 (stereo unspecified)	NR1D1 modulator 21 | Rev-erbA confirm 26
COc1ccc(-c2nnc3ccc(SCC(=O)Nc4nc5ccccc5s4)nn23)cc1OC	NR1D1 modulator 45.6 | Rev-erbA confirm inactive
O=C1[C@H](Cc2ccccc2)NCCCC[C@H](c2ccc(Cl)cc2)N1Cc1ccc(Cl)cc1	none (no result: NR2E3 ag-1)
COc1cccc(-c2nc(CSCC(=O)N3CCc4ccccc43)c(C)o2)c1	none
O=S(=O)(Cc1cc(NCc2ccccc2)nc(-c2ccncc2)n1)c1ccccc1	NR1D1 modulator 17 | Rev-erbA confirm 44 | RORg DNA counter inactive
COc1cc2c3nnc(-c4ccc(F)cc4)c-3cn(Cc3ccccc3F)c2cc1OC	NR1D1 modulator 21 (no result: NR2E3 ag-1) | Rev-erbA confirm 39 | RORg DNA counter inactive
CCC1(c2ccc(F)cc2)NC(=O)N(CC(=O)Nc2ccc(-c3nc4ccc(C)cc4s3)cc2)C1=O (stereo unspecified)	NR1D1 modulator 41.1 | Rev-erbA confirm inactive
Clc1ccc(Oc2ncnc3oc(-c4ccccc4)cc23)cc1	NR1D1 modulator 37 | Rev-erbA confirm 18
Cc1nn(-c2ccc(F)cc2)c2nc(N)c(C#N)c(-c3cccs3)c12	NR1D1 modulator 80 | Rev-erbA confirm 45
O=C(Cc1c[nH]c2ccccc12)Nc1ccc(Nc2cccnc2)c(-c2ccc(-c3ccccc3)cc2F)c1	none (no result: NR2E3 ag-1, NR2E3 ag-2)
O=S(=O)(c1ccccc1)c1nc(-c2ccc(F)cc2)oc1NCC1CCCO1 (stereo unspecified)	none
CCOC(=O)C1=C(C)NC2=C(C(=O)CCC2)C1c1cc(OC)ccc1OC (stereo unspecified)	none
Cc1ccccc1Oc1ncnc2oc(-c3ccccc3)cc12	none
CC(C)(O/N=C(\C(=O)N[C@@H]1C(=O)N2C(C(=O)O)=C(C[n+]3ccccc3)CSC12)c1csc(N)n1)C(=O)O (stereo partly specified)	none (no result: NR2E3 ag-1, NR2E3 ag-2, GalR3 antagonist, PG9 Ab binder)
